Screens: PubChem, several laboratories
tolC growth inh: blocks growth of E. coli BW25113 tolC mutant | OD615 | growth inhibition, % at 10 µM (by protocol) | 65,000 tested, 2.2% active | AID 573;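 active means growth inhibition at or above a cutoff equal to the mean over every tested compound plus 3 SD, cut at about 60% in these data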;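 further: growth measured after 20 h incubation at 37 °C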
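Test system: E. coli BW25113 ΔtolC::kan bacteria | Medium: Kanamycin-containing LB broth (50 µg/mL) | Dosing: One dose of 10 µM final | Times: 20 h incubation with compound, 37 °C | Detection: Optical density read at 615 nm | Read-out basis: Percent growth inhibition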
PLAP activator: activators of human placental alkaline phosphatase; AID 696; activation fold at 20 µM; 96,000 tested, 1.2% active; P05187; purified PLAP enzyme, luminescent substrate read-out; active compounds read high; in the data active means activation fold above about 2
Target sequence (P05187 whole entry, looked up): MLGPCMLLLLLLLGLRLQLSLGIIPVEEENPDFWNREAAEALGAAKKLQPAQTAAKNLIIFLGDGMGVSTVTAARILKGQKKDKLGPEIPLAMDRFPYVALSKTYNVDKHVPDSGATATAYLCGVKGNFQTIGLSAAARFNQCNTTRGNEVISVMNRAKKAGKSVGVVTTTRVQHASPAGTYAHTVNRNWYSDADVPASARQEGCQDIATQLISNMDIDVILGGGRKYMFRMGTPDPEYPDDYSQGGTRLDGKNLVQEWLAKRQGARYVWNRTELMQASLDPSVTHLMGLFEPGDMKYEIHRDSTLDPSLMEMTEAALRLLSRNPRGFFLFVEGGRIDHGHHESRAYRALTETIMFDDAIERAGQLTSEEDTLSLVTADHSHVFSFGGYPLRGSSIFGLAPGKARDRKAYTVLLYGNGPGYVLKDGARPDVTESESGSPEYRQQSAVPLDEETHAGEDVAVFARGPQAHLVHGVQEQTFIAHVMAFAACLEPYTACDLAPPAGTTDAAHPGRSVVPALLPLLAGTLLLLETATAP
PostGolgi ctrl: yeast control strain growth, post-Golgi counter-screen; efflux-deficient yeast background strain, growth absorbance A615, 16 h; inhibition, % at 10 µM; 98,000 tested, 5% active; AID 738
PostGolgi yeast: growth inhibition of a yeast mutant, post-Golgi transport screen; inhibition, % at 10 µM; post-Golgi transport phenotypic cell assay; AID 739; 98,000 tested, 0.9% active;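 further: yeast cells grown in 1536-well plates; yeast grown about 18 h at 30C before absorbance read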
HePTP inhibitor: blocks human HePTP tyrosine phosphatase. P35236. recombinant HePTP phosphatase activity, OD absorbance. inhibition, % at 20 µM. 110,000 tested, 0.64% active; in the data active means inhibition above about 50%;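 further: plate controls were vehicle for no effect and reference inhibitor for full effect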
E coli WT exp: blocks growth of wild type E. coli BW25113 | OD600 absorbance | growth inhibition, % at 100 µM | 98,000 tested, 0.15% active;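 active means growth inhibition above about 50% at one test dose, limit read from the data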;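 further: growth measured after 20 h incubation at 37 °C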
Starred values were filed as active, the others as inactive; . = no result shown; ! = not active in a repeat. Shown are actives, neighbours in structure and some others; about 5.4% of the full set was active somewhere. Unless noted, no stated cut-off is given here; in the data, active means inhibition above about 30%; inactive means the rest.

SMILES	tolC growth inh	PLAP activator	PostGolgi ctrl	PostGolgi yeast	HePTP inhibitor	E coli WT exp
O=C(O)C1Nc2c(C(=O)N3CCOCC3)cccc2C2C=CCC12 (stereo unspecified)	-2	1.5	1	-6	25	-4
Cc1ccc(C)c(N2CCN(C(=O)C3CCN(S(=O)(=O)c4c(C)noc4C)CC3)CC2)c1	16	.	.	.	1	.
Cc1ccc2oc(-c3ccc(NC(=O)c4ccc(C(C)(C)C)cc4)cc3O)nc2c1	.	.	.	.	1	.
Cc1cc(=O)[nH]c(-n2[nH]c(C)cc2=O)n1	.	2.2*	4	3	.	-8
COc1ccc(S(=O)(=O)NC2CC3CCC2C3)cc1Cl (stereo unspecified)	8	0.7	95*	81*	6	3
CCc1ccc(C(=O)CSc2ncn[nH]2)cc1	-6	2.4*	1	-4	3	1
CC(C)Cc1cc(C(=O)Nc2sc3c(c2C#N)CCCC3)no1	79*	1.2	9	-1	0	-2
O=C(CSc1oc(-c2ccccc2)nc1S(=O)(=O)c1ccc(F)cc1)NCC1CCCO1 (stereo unspecified)	-3	.	10	-6	9	-13
CCOCCCNc1nc(=S)[nH]c2cc(OC)c(OC)cc12	-5	1	5	-6	-7	3
Cn1c(=O)n(CCc2ccccc2)c(=O)c2c1nc1n2CCCN1CCc1ccccc1	76*	1.5	37*	6	4	-26
O=C(C(c1ccccc1)c1ccccc1)N1CCN(Cc2cccnc2)CC1	.	.	.	.	-12	.
COc1ccc(CCNC(=O)CSc2nnc(-c3cccc(C)c3)o2)cc1OC	-13	1.2	3	1	0	-3
COc1ccc(C(c2nnnn2Cc2ccc(F)cc2)N2CCN(c3ccccc3)CC2)cc1 (stereo unspecified)	31	1.4	37*	7	2	-23
COc1ccc(-c2n[nH]c(C)c2-c2cnn(-c3ccccc3)c2)c(O)c1C	.	1.3	50*	-12	.	-12
COc1cc(/C=C(\C#N)c2nc3c(s2)CCCC3)ccc1O	.	0.7	56*	5	.	-2
COc1ccc(OC)c(-c2cc(C(=O)Nc3c(C)nn(Cc4ccc(Cl)cc4)c3C)no2)c1	40	1.3	33*	-9	0	-7
CN(Cc1ccccc1)C1CC(=O)N(c2ccc(C(=O)O)cc2)C1=O (stereo unspecified)	-12	0.8	42*	-2	-13	-6
O=C(COc1ccc(-c2ccccc2)cc1)N1CCN(C(=O)c2cccnc2)CC1	-8	1.6	4	4	5	1
CCOC(=O)CSc1nc2c(c(=O)[nH]c(=O)n2C)n1CCCc1ccccc1	-9	1	8	-2	0	-15
Cc1noc(C)c1CSc1nnnn1-c1ccc(Cl)cc1	2	1.4	30*	18	1	0
N#Cc1ccccc1Sc1ccccc1C(=O)Nc1ccc(Br)cc1	.	0.9	37*	26	.	-10
CCC(=O)N(CCCN(C)C)c1nc(-c2cc(OC)ccc2OC)cs1	3	1.3	0	1	14	2
O=C(Nc1nc(-c2ccccc2)cs1)C1CCCN(S(=O)(=O)c2ccccc2)C1 (stereo unspecified)	39	1.3	13	2	1	-14
COc1ccccc1NC(=O)N1CCCC1C(=O)NCc1ccc2c(c1)OCO2 (stereo unspecified)	.	1.1	-8	-4	.	-12
COc1ccc(NC(=O)COC(=O)c2c3c(nc4ccccc24)CCCC3)cc1	.	0.8	34*	0	.	1
SMILES	tolC growth inh	PLAP activator	PostGolgi ctrl	PostGolgi yeast	HePTP inhibitor	E coli WT exp
COc1ccc(C/C(O)=C(\C#N)c2nc3ccccc3[nH]2)cc1OC	5	2.7*	-5	14	2	-10
Cc1cc(SC(C)C(=O)Nc2c(C)n(C)n(-c3ccccc3)c2=O)nc2ccccc12 (stereo unspecified)	.	1.3	9	11	.	0
Cc1[nH]n(-c2ccccc2)c(=O)c1C=Nc1cccc(Cl)c1	.	.	.	.	-6	.
CCOc1ccc(Oc2cc(NC(=O)c3ccco3)cc([N+](=O)[O-])c2)cc1	.	0.9	44*	-1	5	-3
O=C(c1ccccc1)c1coc2c1C(=O)c1ccccc1C2=O	.	.	.	.	12	.
C=CCOC(=O)C1=C(C)Nc2ncnn2C1c1cccs1 (stereo unspecified)	.	0.8	15	31*	.	-1
COc1ccc(C(=O)NNC(=O)CSc2nnc(COc3ccccc3)n2C)cc1	.	2*	4	-13	.	9
CCn1c(SCC(=O)NCC(=O)Nc2ccc(F)cc2)nnc1-c1ccncc1	.	1	35*	-2	.	-2
O=C(COc1ccc(Cl)cc1)Nc1nc(-c2cccs2)cs1	69*	.	22	8	2	-10
Cc1onc(-c2ccccc2Cl)c1C(=O)N1CCCCCC1	.	.	.	.	6	.
C=C(C)Cc1c(C)nc(-c2ccccc2)[nH]c1=O	-4	.	4	3	7	0
Cc1ccc(-c2nc3cc(NC(=S)NC(=O)c4ccco4)ccc3o2)cc1	.	.	.	.	-3	.
Cc1ccc(/C=C2\SC(=S)N(CCC(=O)Nc3cccc(C)c3)C2=O)cc1	.	.	.	.	-10	.
CCOc1ccc(/C=C2\C(=O)NC(=S)N(c3cccc(Cl)c3)C2=O)cc1Cl	.	.	.	.	-1	.
COc1ccc(CN(C(=O)c2ccco2)C2CC(C)N(C)CC2C)cc1 (stereo unspecified)	-6	0.9	3	6	102*!	7
C=CCn1c(C)cc(C(=O)CSc2nnc(Cc3ccccc3)o2)c1C	23	1.1	96*	82*	5	-3
N#CC1=C(SCC(=O)NC23CC4CC(CC(C4)C2)C3)NC(=O)C(C#N)C12CCCCC2 (stereo unspecified)	86*	.	6	-5	-10	-6
CS(=O)(=O)Nc1ccc(S(=O)(=O)Nc2nccs2)cc1	-5	0.9	5	16	5	-9
Cc1ccc(Cl)cc1N(CC(=O)NC1CCCCC1)S(C)(=O)=O	-13	1.1	4	-5	0	1
C=CCOc1ccc(/C=C2\C(=O)NC(=O)N(c3ccc(Cl)cc3)C2=O)cc1OC	.	.	.	.	2	.
Cc1ccc(C)c(N2CCN(Cc3nnnn3C3CCCCC3)CC2)c1	35	1.6	38*	18	12	-11
Cc1cccc(N2CCN(C(c3cccs3)c3nnnn3C(C)(C)C)CC2)c1C (stereo unspecified)	36	1.5	40*	12	-4	-16
O=C(Nc1ccc(Cl)cc1)N1CCN(c2ccc3nnc(-c4ccc(F)cc4)n3n2)CC1	0	1.5	7	-1	6	2
O=C(Nc1nnc(-c2ccc3c(c2)CCCC3)o1)c1ccccc1Cl	98*	1	28	88*	10	6
Cc1cc2nc(C)n(CCCNC(=O)Nc3ccc(F)cc3)c2cc1C	.	2.3*	-10	9	.	6
O=C(CCCOc1ccc(Cl)cc1Cl)Nc1cccnc1	.	0.7	39*	69*	.	23
Cc1ccc2c(c1)N(CCC(=O)NCC1COc3ccccc3O1)C(=O)CO2 (stereo unspecified)	3	2.2*	3	-4	3	-11
Cc1sc2nc(C3CC3)nc(SCC(=O)N3CC(=O)Nc4ccccc43)c2c1C	.	1	17	5	.	-7
Cc1cccc(-n2ncc3c(NCCCN4CCCC4=O)ncnc32)c1	.	1	5	-11	.	5
